The results in this text go back to ChEMBL document CHEMBL1146537, “Diterpenoids from Tetraclinis articulata that inhibit various human leukocyte functions” (J Nat Prod, 2003).

Series [1] concerns Neutrophil. Description: Inhibition of cytochalasin B and fMLP-stimulated human neutrophil degranulation assessed as inhibition of myeloperoxidase release at 10 uM preincubated for 5 mins. The class given is functional. The method in brief: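 Neutrophils (2.5×10^6 cells/mL) preincubated 5 min at 37 °C with compound in ethanol (ethanol alone for controls). Then stimulated 10 min at 37 °C with cytochalasin B (10 μM) plus fMLP (10 nM).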

Series [2] can be described thus: Cytotoxicity against human neutrophils up to 10 uM by MTT assay. Particulars: neutrophil. The series is classed as cell-based. On the technique in general: Tetrazolium assays rely on reduction of a dye to a coloured formazan, in cell work by metabolically active cells.
In series [3] the test system is Neutrophil. Description: Inhibition of TPA-induced chemiluminescence response in human neutrophils at 10 uM after 7 mins. The series is classed as functional. The method in brief:
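Neutrophils (2.5×10^6/mL) with luminol (40 μM), stimulated by TPA (1 μM); light output counted after 7 min, chosen as time of maximal production.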

Series [4] concerns Neutrophil. Description: Inhibition of cytochalasin B and fMLP-stimulated human neutrophil degranulation assessed as inhibition of elastase release at 10 uM preincubated for 5 mins measured after 20 mins. The class given is functional. The method in brief:
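Neutrophils (2.5×10^6/mL) preincubated 5 min with compound or vehicle, then cytochalasin B (10 μM) + fMLP (10 nM), 10 min, 37 °C. Supernatant after 1200g spin at 4 °C, 10 min, reacted with Boc-L-alanine p-nitrophenyl ester (200 μM) 20 min, 37 °C; p-nitrophenol read at 414 nm. Direct enzyme inhibition checked by 5 min compound preincubation with stimulated supernatant before substrate.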

Broadly, the inhibition is the drop in the measured response relative to a control, in per cent.

For the compound `C=C[C@@]1(C)CC[C@H]2[C@](O)(CC[C@@H]3[C@]2(C)CCC[C@@]3(C)C=O)C1`, the inhibition at 10 µM was determined as 47.8% in the series on Neutrophil [1], 30.5% with Neutrophil [3] and 17.8% in the series with Neutrophil [4]. For the same compound, the Activity entry in series [2] is recorded as “Non-toxic”.
Taken in the same sequence, the figures for `C=C[C@@]1(C)CC[C@H]2[C@](O)(CC[C@H]3[C@](C)(COC(C)=O)CCC[C@@]32C)C1` were 55.4%, 6.5%, 33.5% and “Non-toxic”.
The corresponding values for `C=C[C@@]1(C)CC[C@H]2[C@](O)(CC[C@H]3[C@](C)(CO)CCC[C@@]32C)C1` are 46.7%, 1.8%, 24.1% and “Non-toxic”.
